Data as given in ChEMBL document CHEMBL6177914, “Human microbiome derived synthetic antimicrobial peptides with activity against Gram-negative, Gram-positive, and antibiotic resistant bacteria” (RSC Med Chem, 2025).
In brackets after ≈: the same amount, converted by molar mass. Activity calls are given as the source filed them. No cut-off for these calls is given here. Peptide text beside a SMILES is read from it.

Key:
[1] = test system: Listeria monocytogenes; assay: Antibacterial activity against Listeria monocytogenes ATCC 15313 assessed as inhibition of bacterial growth incubated for 24 hrs by absorbance based microplate reader analysis; type: functional; details: read-out: MIC100
Procedure, shortened: (§1)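 Broth microdilution. A single colony was grown 24 h in its recommended broth, then diluted 1:10 000 in the same medium. Peptide serial dilutions were added from DMSO stock at 4 µL per 196 µL inoculated medium. Plates were incubated aerobically or anaerobically as each pathogen requires, at 37 °C for 24 h, and OD600 was read. Duplicate wells; assay repeated five times independently.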

[2] = test system: Escherichia coli; assay: Antibacterial activity against Escherichia coli ATCC 33694 assessed as inhibition of bacterial growth incubated for 24 hrs by absorbance based microplate reader analysis; type: functional; details: read-out: MIC100
Procedure, shortened: (§2)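 Broth microdilution. An overnight single-colony culture in recommended broth was diluted 1:10 000, and peptide serial dilutions in DMSO were added (4 µL into 196 µL). Plates incubated 24 h at 37 °C, aerobic or anaerobic as required, then OD600 read. Inhibition was calculated against pathogen-only and blank wells.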

[3] = test system: Pseudomonas aeruginosa; assay: Antibacterial activity against Pseudomonas aeruginosa BAA 1744 assessed as inhibition of bacterial growth incubated for 24 hrs by absorbance based microplate reader analysis; type: functional; procedure, shortened: as §2
[4] = test system: Salmonella enterica; assay: Antibacterial activity against Salmonella enterica ATCC 13314 assessed as inhibition of bacterial growth incubated for 24 hrs by absorbance based microplate reader analysis; type: functional; procedure, shortened: as §2
[5] = test system: Staphylococcus aureus; assay: Bactericidal activity against Staphylococcus aureus ATCC 25923 assessed as inhibition of bacterial growth at MIC concentration incubated for 48 hrs by broth microdilution assay; type: functional, organism-based
Procedure, shortened: (§3)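 From broth-microdilution wells showing no growth, 10 µL was spotted onto agar and incubated 48 h at 37 °C. Plates were inspected for colonies. Fidaxomicin at 1 µM served as control.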

[6] = test system: Clostridioides difficile; assay: Bactericidal activity against Clostridium difficile ATCC 43602 assessed as inhibition of bacterial growth at MIC concentration incubated for 48 hrs by broth microdilution assay; type: functional, organism-based; procedure, shortened: as §3
[7] = test system: Listeria monocytogenes; assay: Bactericidal activity against Listeria monocytogenes ATCC 15313 assessed as inhibition of bacterial growth at MIC concentration incubated for 48 hrs by broth microdilution assay; type: functional, organism-based; procedure, shortened: as §3
[8] = test system: Staphylococcus aureus; assay: Bactericidal activity against methicillin resistant Staphylococcus aureus BAA 2313 assessed as inhibition of bacterial growth at MIC concentration incubated for 48 hrs by broth microdilution assay; type: functional, organism-based
Procedure, shortened: (§4)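 Plates were incubated 48 h at 37 °C and examined for colonies. A fidaxomicin-treated culture at 1 µM served as the control.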

[9] = test system: Enterococcus faecium; assay: Bactericidal activity against vancomycin resistant Enterococcus faecium BAA 2317 assessed as inhibition of bacterial growth at MIC concentration incubated for 48 hrs by broth microdilution assay; type: functional, organism-based; procedure, shortened: as §4
[10] = test system: Escherichia coli; assay: Bactericidal activity against Escherichia coli ATCC 33694 assessed as inhibition of bacterial growth at MIC concentration incubated for 48 hrs by broth microdilution assay; type: functional, organism-based; procedure, shortened: as §3
[11] = test system: Pseudomonas aeruginosa; assay: Bactericidal activity against Pseudomonas aeruginosa BAA 1744 assessed as inhibition of bacterial growth at MIC concentration incubated for 48 hrs by broth microdilution assay; type: functional, organism-based; procedure, shortened: as §3
[12] = test system: Salmonella enterica; assay: Bactericidal activity against Salmonella enterica ATCC 13314 assessed as inhibition of bacterial growth at MIC concentration incubated for 48 hrs by broth microdilution assay; type: functional, organism-based; procedure, shortened: as §3
[13] = test system: Caco-2; assay: Anti-inflammatory activity in human Caco-2 cells infected with Clostridium difficile ATCC 43602 assessed as reduction in IL-1beta level at MIC concentration by ELISA relative to control; type: functional; set-up: scale not given: the % may be the effect or the level left
Procedure, shortened: (§5)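 Caco-2 cells grown in DMEM + 10% FBS, 37 °C, 5% CO2, to 90% confluence, then seeded 30 000 cells/well and held 24 h. C. difficile was grown overnight anaerobically in meat broth, washed in PBS, and 1 µL of 0.5 OD600 culture added per 300 µL medium. […] Cytokine in supernatant measured by ELISA; three independent replicates.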

[14] = test system: Staphylococcus aureus; assay: Antibacterial activity against Staphylococcus aureus ATCC 25923 assessed as reduction in bacterial growth at MIC concentration measured after 24 hrs by time-kill kinetic analysis; type: functional, organism-based
Procedure, shortened: (§6)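 Samples (5 µL) taken at 0, 1, 2, 4, 6, 12, 18 and 24 h, tenfold diluted in 0.85% NaCl, and plated on TSA overnight at 37 °C for CFU counts. Two independent duplicates.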

[15] = test system: Staphylococcus aureus; assay: Antibacterial activity against Staphylococcus aureus ATCC 25923 assessed as reduction in colony forming units at MIC concentration measured after 2 hrs by time-kill kinetic analysis; type: functional; procedure, shortened: as §6
[16] = test system: Staphylococcus aureus; assay: Antibacterial activity against Staphylococcus aureus ATCC 25923 assessed as reduction in surviving bacteria at MIC concentration measured after 12 hrs by time-kill kinetic analysis; type: functional; procedure, shortened: as §6
[17] = Retention time of compound by RP-HPLC analysis; type: physicochemical
Procedure, shortened: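 Analytical reversed-phase HPLC.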

[18] = test system: Clostridioides difficile; assay: Antibacterial activity against Clostridium difficile ATCC 43602 assessed as inhibition of bacterial growth incubated for 24 hrs by absorbance based microplate reader analysis; type: functional; details: read-out: MIC100
[19] = test system: Caco-2; assay: Anti-inflammatory activity in human Caco-2 cells infected with Clostridium difficile ATCC 43602 assessed as reduction in TNFalpha level at MIC concentration by ELISA relative to control; type: functional; set-up: scale not given: the % may be the effect or the level left; procedure, shortened: as §5
[20] = test system: Staphylococcus aureus; assay: Induction of morphological changes in Staphylococcus aureus ATCC 25923 assessed as deformation of cells at MIC concentration by transmission electron microscopic analysis; type: functional, organism-based
Procedure, shortened: (§7)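 Cells were pelleted at 4 °C, washed in 0.1 M PBS pH 7.2, and fixed overnight (4% formaldehyde, 1.25% glutaraldehyde, ruthenium red). Post-fixed in 1% OsO4, dehydrated through ethanol, embedded in epoxy resin and imaged by TEM.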

[21] = test system: Staphylococcus aureus; assay: Induction of morphological changes in Staphylococcus aureus ATCC 25923 assessed as disintegration of cells at MIC concentration by transmission electron microscopic analysis; type: functional, organism-based; procedure, shortened: as §7
[22] = test system: Staphylococcus aureus; assay: Induction of morphological changes in Staphylococcus aureus ATCC 25923 assessed as cell wall lysis at MIC concentration by transmission electron microscopic analysis; type: functional, organism-based; procedure, shortened: as §7
[23] = test system: Staphylococcus aureus; assay: Induction of morphological changes in Staphylococcus aureus ATCC 25923 assessed as fragmentation of intracellular content at MIC concentration by transmission electron microscopic analysis; type: functional, organism-based; procedure, shortened: as §7
[24] = test system: Staphylococcus aureus; assay: Induction of morphological changes in Staphylococcus aureus ATCC 25923 assessed as leakage of intracellular content at MIC concentration by transmission electron microscopic analysis; type: functional, organism-based; procedure, shortened: as §7
[25] = test system: Staphylococcus aureus; assay: Induction of morphological changes in Staphylococcus aureus ATCC 25923 assessed as detachment of pieces from cell wall at MIC concentration by transmission electron microscopic analysis; type: functional, organism-based; procedure, shortened: as §7
[26] = test system: Staphylococcus aureus; assay: Antibacterial activity against Staphylococcus aureus ATCC 25923 assessed as inhibition of bacterial growth incubated for 24 hrs by absorbance based microplate reader analysis; type: functional; details: read-out: MIC100; procedure, shortened: as §1
[27] = test system: Staphylococcus aureus; assay: Antibacterial activity against methicillin resistant Staphylococcus aureus BAA 2313 assessed as inhibition of bacterial growth incubated for 24 hrs by absorbance based microplate reader analysis; type: functional; procedure, shortened: as §1
[28] = test system: Enterococcus faecium; assay: Antibacterial activity against vancomycin resistant Enterococcus faecium BAA 2317 assessed as inhibition of bacterial growth incubated for 24 hrs by absorbance based microplate reader analysis; type: functional
Procedure, shortened: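 Broth microdilution. A single colony was grown 24 h in its recommended broth, then diluted 1:10 000 in the same medium. Peptide serial dilutions were added from DMSO stock at 4 µL per 196 µL inoculated medium. Plates were incubated aerobically or anaerobically as each pathogen requires, at 37 °C for 24 h, and OD600 was read. MIC was the lowest concentration giving 100% growth inhibition. Duplicate wells; assay repeated five times independently.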

[29] = test system: Caco-2; assay: Anti-inflammatory activity in human Caco-2 cells infected with Clostridium difficile ATCC 43602 assessed as reduction in IL-6 level at MIC concentration by ELISA relative to control; type: functional; set-up: scale not given: the % may be the effect or the level left; procedure, shortened: as §5
[30] = test system: Caco-2; assay: Anti-inflammatory activity in human Caco-2 cells infected with Clostridium difficile ATCC 43602 assessed as reduction in IL-8 level at MIC concentration by ELISA relative to control; type: functional; set-up: scale not given: the % may be the effect or the level left; procedure, shortened: as §5

Molecule	MIC [1] [µM]	Activity [3]	Activity [4]	Activity [5]	Activity [6]	Activity [7]	Activity [8]	Activity [9]	Activity [10]	Activity [11]	Activity [12]	Activity [13] [%]	Activity [14]	Activity [15] [log10CFU/ml]	Activity [16] [log10CFU/ml]	Retention_time [17] [min]	MIC [18] [µM]	Activity [19] [%]	other results
CC[C@H](C)[C@H](NC(=O)CNC(=O)CNC(=O)[C@H](CO)NC(=O)[C@@H](NC(=O)[C@H](CCCCN)NC(=O)[C@H](CO)NC(=O)[C@H](CC(C)C)NC(=O)[C@H](CCC(=O)O)NC(=O)[C@@H](NC(=O)[C@H](CCC(=O)O)NC(=O)[C@H](CC(N)=O)NC(=O)[C@H](CC(C)C)NC(=O)[C@H](CCCCN)NC(=O)[C@H](CC(N)=O)NC(=O)[C@@H](N)CCSC)C(C)C)[C@@H](C)CC)C(=O)NCC(=O)N1CCC[C@H]1C(=O)N[C@@H](CC(C)C)C(=O)N[C@H](C(=O)N[C@H](C(=O)N1CCC[C@H]1C(=O)N[C@H](C(=O)N[C@@H](C)C(=O)N[C@@H](C)C(=O)N[C@H](C(=O)N[C@@H](CC(C)C)C(=O)NCC(=O)N[C@@H](Cc1ccccc1)C(=O)N[C@@H](CC(C)C)C(=O)N[C@@H](C)C(=O)N[C@H](C(=O)N[C@@H](CC(=O)O)C(=O)N[C@@H](C)C(=O)N[C@@H](Cc1c[nH]c2ccccc12)C(=O)N[C@@H](CC(N)=O)C(=O)N[C@@H](Cc1cnc[nH]1)C(=O)N[C@@H](C)C(=O)N[C@@H](CC(=O)O)C(=O)N[C@@H](CCC(=O)O)C(=O)N[C@@H](CC(C)C)C(=O)N[C@H](C(=O)N[C@@H](C)C(=O)NCC(=O)N[C@H](C(=O)N[C@@H](CCCCN)C(=O)N[C@@H](CCC(N)=O)C(=O)NCC(=O)N[C@@H](Cc1c[nH]c2ccccc12)C(=O)N[C@@H](CCC(=O)O)C(=O)N[C@@H](CCCNC(=N)N)C(=O)N[C@@H](CO)C(=O)O)C(C)C)C(C)C)[C@H](C)O)[C@@H](C)CC)C(C)C)[C@@H](C)CC)C(C)C	1.2 (≈ 6.62 µg/mL)	inactive	inactive	Active	Active	Active	Active	Active	Active	Active	Active	91	Active	2	5	–	–	–	MIC [2]: 7.5 µM (≈ 41.4 µg/mL)
H-LSKISGGIGPLVIPV-NH2	–	–	inactive	Active	Active	Active	Active	Active	Active	Active	Active	–	Active	2	5	14.51	0.9	10	MIC ([3]; read-out: MIC100): 9.3 µM; Activity [20]: Active; Activity [21]: Active; Activity [22]: Active; Activity [23]: Active; Activity [24]: Active; Activity [25]: Active
CC1(C)S[C@@H]2[C@H](NC(=O)[C@H](N)c3ccc(O)cc3)C(=O)N2[C@H]1C(=O)O [AMOXICILLIN]	–	–	–	–	–	–	–	–	–	–	–	–	Active	4	5	–	–	–	MIC [26]: 5 µM (≈ 1.83 µg/mL); MIC ([27]; read-out: MIC100): 35 µM (≈ 12.8 µg/mL); MIC ([28]; read-out: MIC100): 35 µM (≈ 12.8 µg/mL)
H-AGVKQGWERS-NH2	–	inactive	inactive	Active	Active	Active	Active	Active	Active	Active	Active	18	–	–	–	6.41	–	0	–
CC[C@H](C)[C@@H]1NC(=O)CNC(=O)CNC(=O)[C@H](CO)NC(=O)[C@H]([C@@H](C)CC)NC(=O)[C@H](CCCCN)NC(=O)[C@H](CO)NC(=O)[C@H](CC(C)C)NC(=O)[C@H](C(C)C)NC(=O)[C@@H]2CCCN2C(=O)[C@H]([C@@H](C)CC)NC(=O)[C@H](C(C)C)NC(=O)[C@H](CC(C)C)NC(=O)[C@@H]2CCCN2C(=O)CNC1=O (cyclo(LSKISGGIGPLVIPV))	1.5 (≈ 2.15 µg/mL)	–	inactive	Active	Active	Active	Active	Active	Active	Active	Active	–	–	–	–	18.35	0.9 (≈ 1.29 µg/mL)	–	Activity [29]: 4%
H-SGGIGPLVIP-NH2	–	–	inactive	Active	Active	Active	Active	Active	Active	Active	Active	–	–	–	–	13.82	–	–	Activity [27]: inactive; Activity [28]: inactive; Activity [30]: 6%
